Reference: ChEMBL document CHEMBL3588807, “Cytotoxic Indolocarbazoles from Actinomadura melliaura ATCC 39691” (J Nat Prod, 2015)
The source made the active and inactive calls. The rule behind the calls is not given here.

Tests used:
A549 [1] = assay: Cytotoxic activity against human A549 cells assessed as cell viability at 10 uM incubated for 72 hrs; type: functional; details: A549, 72 h, read-out: Activity
Procedure, shortened: (§1)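 Single-dose viability screen at 10 μM, run in triplicate, on human cancer cell lines.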

PC-3 [2] = assay: Cytotoxic activity against human PC3 cells assessed as reduction in cell viability incubated for 72 hrs; type: functional, cell-based; details: PC-3, 72 h
Procedure, shortened: (§2)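 IC50 determined from viability over 0.03 to 100 000 nM, run in triplicate, on human cancer cell lines.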

[3] = Cytotoxic activity against human U118MG cells assessed as reduction in cell viability incubated for 72 hrs; type: functional, cell-based; details: U-118-MG; procedure, shortened: as §2
[4] = tested on: Mycolicibacterium smegmatis; assay: Antimicrobial activity against Mycobacterium smegmatis ATCC 14468 assessed as inhibition of microbial growth incubated for 16 to 48 hrs; type: functional
Procedure, shortened: (§3)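 MIC determined in triplicate against bacterial and yeast strains. Bacterial MICs were read after 16–48 h of incubation and the Saccharomyces cerevisiae MIC after 24 h. Procedure otherwise follows an earlier report.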

[5] = Cytotoxic activity against human U118MG cells assessed as cell viability at 10 uM incubated for 72 hrs; type: functional; details: U-118-MG, read-out: Activity; procedure, shortened: as §1
Micrococcus luteus [6] = assay: Antimicrobial activity against Micrococcus luteus NRRL B-287 assessed as inhibition of microbial growth incubated for 16 to 48 hrs; type: functional; procedure, shortened: as §3
Staphylococcus aureus [7] = assay: Antimicrobial activity against Staphylococcus aureus ATCC 6538 assessed as inhibition of microbial growth incubated for 16 to 48 hrs; type: functional; procedure, shortened: as §3
Salmonella enterica = assay: Antimicrobial activity against Salmonella enterica ATCC 10708 assessed as inhibition of microbial growth up to 60 uM incubated for 16 to 48 hrs; type: functional, organism-based; procedure, shortened: as §3
Escherichia coli = assay: Antimicrobial activity against Escherichia coli NRRL B-3708 assessed as inhibition of microbial growth up to 60 uM incubated for 16 to 48 hrs; type: functional, organism-based; procedure, shortened: as §3
A549 [8] = assay: Cytotoxic activity against human A549 cells assessed as reduction in cell viability incubated for 72 hrs; type: functional, cell-based; details: A549, 72 h; procedure, shortened: as §2
PC-3 [9] = assay: Cytotoxic activity against human PC3 cells assessed as cell viability at 10 uM incubated for 72 hrs; type: functional; details: PC-3, 72 h, read-out: Activity; procedure, shortened: as §1
Saccharomyces cerevisiae [10] = assay: Antimicrobial activity against Saccharomyces cerevisiae ATCC 204508 assessed as inhibition of microbial growth incubated for 24 hrs; type: functional; details: ATCC 204508, 24 h; procedure, shortened: as §3
Staphylococcus aureus [11] = assay: Antimicrobial activity against Staphylococcus aureus ATCC 6538 assessed as inhibition of microbial growth up to 60 uM incubated for 16 to 48 hrs; type: functional, organism-based; procedure, shortened: as §3
Saccharomyces cerevisiae [12] = assay: Antimicrobial activity against Saccharomyces cerevisiae ATCC 204508 assessed as inhibition of microbial growth up to 60 uM incubated for 24 hrs; type: functional, organism-based; procedure, shortened: as §3
[13] = tested on: Mycolicibacterium smegmatis; assay: Antimicrobial activity against Mycobacterium smegmatis ATCC 14468 assessed as inhibition of microbial growth up to 120 uM incubated for 16 to 48 hrs; type: functional, organism-based; procedure, shortened: as §3
Micrococcus luteus [14] = assay: Antimicrobial activity against Micrococcus luteus NRRL B-287 assessed as inhibition of microbial growth up to 60 uM incubated for 16 to 48 hrs; type: functional, organism-based; procedure, shortened: as §3

Row | Compound | viability at 10 µM (A549 [1]) | IC50 (PC-3 [2]) | IC50 [3] | MIC [4] | viability at 10 µM [5] | MIC (Micrococcus luteus [6]) | MIC (Staphylococcus aureus [7]) | growth inhibition (GI) (Salmonella enterica) | growth inhibition (GI) (Escherichia coli) | IC50 (A549 [8]) | viability at 10 µM (PC-3 [9]) | MIC (Saccharomyces cerevisiae [10]) | growth inhibition (GI) (Staphylococcus aureus [11]) | growth inhibition (GI) (Saccharomyces cerevisiae [12]) | growth inhibition (GI) [13] | growth inhibition (GI) (Micrococcus luteus [14])
1 | CN[C@H]1CO[C@@H](OC[C@H]2O[C@@H](n3c4c(Cl)cccc4c4c5c(c6c7ccccc7[nH]c6c43)C(=O)N(C)C5=O)[C@H](O)[C@@H](O)[C@@H]2OC)C[C@@H]1O | 10.5% | 106 nM | 56.8 nM | 60 µM | 20.8% | 7.5 µM | 1 µM | inactive | inactive | 76.4 nM | 27% | 7.5 µM | – | – | – | –
2 | CO[C@H]1[C@H](O)[C@@H](O)[C@H](n2c3ccccc3c3c4c(c5c6ccccc6[nH]c5c32)C(=O)N(C)C4=O)O[C@@H]1CO | 96.6% | – | – | > 120 µM | 61% | 15 µM | 7.5 µM | inactive | inactive | – | 98.3% | > 60 µM | – | – | – | –
3 | CO[C@H]1[C@H](O)[C@@H](O)[C@H](n2c3c(Cl)cccc3c3c4c(c5c6ccccc6[nH]c5c32)C(=O)N(C)C4=O)O[C@@H]1CO | 47.4% | – | – | – | 40.5% | – | – | inactive | inactive | – | 69% | – | inactive | inactive | inactive | inactive
4 | CN[C@H]1CO[C@@H](OC[C@H]2O[C@@H](n3c4c(Cl)cccc4c4c5c(c6c7ccccc7[nH]c6c43)C(=O)NC5=O)[C@H](O)[C@@H](O)[C@@H]2OC)C[C@@H]1O | 19.9% | 45.8 nM | 47.3 nM | 120 µM | 31.3% | 7.5 µM | 7.5 µM | inactive | inactive | 69.6 nM | 39% | > 60 µM | – | – | – | –
5 | CN1C(=O)c2c(c3c4cccc(Cl)c4[nH]c3c3[nH]c4ccccc4c23)C1=O | 164% | – | – | – | 186% | – | – | inactive | inactive | – | 155% | – | inactive | inactive | inactive | inactive
6 | O=C1NC(=O)c2c1c1c3ccccc3[nH]c1c1c2c2ccccc2n1[C@@H]1O[C@H](CO)[C@@H](O)[C@H](O)[C@H]1O | 32.6% | – | – | – | 53.6% | – | – | inactive | inactive | – | 47.7% | – | inactive | inactive | inactive | inactive
7 | CN[C@H]1CO[C@@H](OC[C@H]2O[C@@H](n3c4ccccc4c4c5c(c6c7ccccc7[nH]c6c43)C(=O)N(C)C5=O)[C@H](O)[C@@H](O)[C@@H]2OC)C[C@@H]1O | 16.6% | – | – | 120 µM | 29.4% | 7.5 µM | 7.5 µM | inactive | inactive | – | 36.4% | > 60 µM | – | – | – | –
